Source: ChEMBL document CHEMBL2346638, “Secondary amines containing one aromatic nitro group: preparation, nitrosation, sustained nitric oxide release, and the synergistic effects of released nitric oxide and an arginase inhibitor on vascular smooth muscle cell proliferation” (Bioorg Med Chem, 2013)
Activity calls are given as the source filed them. No cut-off for these calls is given here.

Experiments:
[1] = Half life of the compound; assay type: physicochemical
Outline: (§1)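 Nitrosated compound was stirred in 1X PBS at 0.0125 M (0.0250 M NO) at room temperature. Aliquots were taken hourly to 12 h, every 4 h to 24 h, every 8 h to 48 h, then every 24 h. Aliquots were centrifuged and triplicate supernatants mixed with Griess reagent for 5 min. Absorbance at 550 nm was plotted against time.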

[2] = Induction of nitric oxide release in phosphate buffered saline up to 20 days by Griess reagent test in presence of glutathione; assay type: physicochemical; conditions: buffer, 480 h
Outline: (§2)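 The same protocol was used in 1X PBS containing 5 mM reduced glutathione: donor at 0.0125 M, room temperature, timed aliquots over about 20 days. Supernatants were mixed with Griess reagent and absorbance read at 550 nm; no new calibration was needed.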

[3] = Half life of the compound in presence of glutathione; assay type: physicochemical; conditions: gsh; outline: as §2
[4] = Induction of nitric oxide release in phosphate buffered saline up to 20 days by Griess reagent test; assay type: physicochemical; set-up: concentration or dose not given beside the values; conditions: buffer, 480 h; outline: as §1
[5] = test system: HASMC; assay: Induction of nitric oxide release in HASMC at 5 to 20 uM after 60 mins by DAF-FM DA assay; assay type: functional, cell-based; conditions: Homo sapiens
[6] = Nitrosation of the compound in glacial acetic acid/tetrahydrofuran after 24 to 48 hrs by IR spectroscopy analysis; assay type: physicochemical
[7] = Nitrosation of the compound in glacial acetic acid/tetrahydrofuran after 24 to 48 hrs by IR spectroscopy analysis in presence of glutathione; assay type: physicochemical
[8] = Toxicity in HASMC assessed as cell viability at 10 uM after 96 hrs by MTT assay relative to control; assay type: cell-based; conditions: human, HASMC cells; read-out: Activity
Outline: (§3)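 Serum-starved HASMCs (3000–3500 cells/well) received compound in complete SMC medium (2% FBS) with 1% DMSO at 0.1, 1, 5, 10 or 20 µM for 48 h. Fresh medium was then added and cells grew a further 48 h (96 h total). MTT 4–6 h at 37 °C, solubilized, A570 as % of medium-only control; 1% DMSO vehicle; triplicate; t-test versus vehicle.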

[9] = test system: HASMC; assay: Toxicity in HASMC assessed as cell viability using calcein AM and ethidium homodimer-1 by LIVE/DEAD assay; assay type: cell-based; conditions: human
Outline: (§4)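 HASMCs in black plates were exposed for 96 h to compound at 0.1–20 µM in medium with 1% DMSO. Floating dead cells were pelleted, washed in PBS and returned to their wells. Cells were stained with Eth-1 (0.5 µM) and calcein AM (0.25 µM) for 45 min at room temperature, then read at ex/em 495/530 and 528/645 nm. Triplicate; t-test versus vehicle.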

[10] = Toxicity in HASMC assessed as cell viability at 20 uM after 96 hrs by MTT assay relative to control; assay type: cell-based; conditions: human, HASMC cells; read-out: Activity; outline: as §3
[11] = Toxicity in HASMC assessed as cell viability at 1 uM after 96 hrs by MTT assay relative to control; assay type: cell-based; conditions: human, HASMC cells; read-out: Activity; outline: as §3
[12] = Toxicity in HASMC assessed as cell viability at 0.1 uM after 96 hrs by MTT assay relative to control; assay type: cell-based; conditions: human, HASMC cells; read-out: Activity; outline: as §3
[13] = Toxicity in HASMC assessed as cell viability at 5 uM after 96 hrs by MTT assay relative to control; assay type: cell-based; conditions: human, HASMC cells; read-out: Activity; outline: as §3
[14] = test system: HASMC; assay: Antiproliferative activity against HASMC at 20 uM after 96 hrs by MTT assay; assay type: functional, Homo sapiens; outline: as §3
[15] = test system: HASMC; assay: Antiproliferative activity against HASMC at <= 20 uM after 96 hrs by MTT assay; assay type: functional, cell-based; conditions: Homo sapiens; outline: as §3
[16] = test system: HASMC; assay: Antiproliferative activity against HASMC using calcein AM and ethidium homodimer-1 at 20 uM by LIVE/DEAD assay in presence of S-2-amino-6-boronic acid; assay type: functional, cell-based; conditions: Homo sapiens
Outline: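 HASMCs in black plates were induced with LPS/IFN-γ for 6 h, then given 20 µM donor plus 5 mM ABH for two 48 h periods. Detached cells were pelleted, washed and returned to their wells. Staining used ethidium homodimer-1 (0.5 µM) and calcein AM (0.25 µM) for 45 min at room temperature. Live cells were read at 495/530 nm and dead cells at 528/645 nm.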

[17] = test system: HASMC; assay: Antiproliferative activity against HASMC using calcein AM and ethidium homodimer-1 at <= 20 uM by LIVE/DEAD assay; assay type: functional, cell-based; conditions: Homo sapiens; outline: as §4
[18] = test system: HASMC; assay: Induction of nitric oxide release in HASMC at 20 uM after 60 mins by DAF-FM DA assay in presence of S-2-amino-6-boronic acid; assay type: functional, cell-based; conditions: Homo sapiens
Outline: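 After LPS/IFN-γ induction (6 h), HASMCs were treated with 20 µM donor plus 5 mM ABH over 96 h. Cells were then loaded with DAF-FM DA (10 µM) for 60 min at room temperature in the dark, washed three times, left to de-esterify, and read at ex/em 495/515 nm.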

[19] = test system: HASMC; assay: Antiproliferative activity against HASMC at 20 uM after 96 hrs by MTT assay in presence of S-2-amino-6-boronic acid; assay type: functional, cell-based; conditions: Homo sapiens
Outline: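 HASMCs were induced with LPS (50 µg/mL) and IFN-γ (50 ng/mL) for 6 h at 37 °C. Cytokines were removed and cells were treated with 5 mM ABH plus donor (20 µM) in SMC medium for 48 h at 37 °C. A second dose was added, followed by a further 48 h. Readout was MTT absorbance at 570 nm.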

[20] = test system: HASMC; assay: Antiproliferative activity against HASMC at 1 mM after 96 hrs by MTT assay; assay type: functional; conditions: Homo sapiens
Outline: (§5)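 HASMCs at passage six or later were seeded at 3000–3500 cells/well, attached 16–24 h at 37 °C, then serum-starved 24–48 h. iNOS was induced with LPS (50 µg/mL) plus IFN-γ (50 ng/mL) for 6 h at 37 °C. ABH was then given in SMC medium at 1, 10, 100 µM, 1.0 and 5.0 mM over two 48 h feeds. MTT absorbance was read at 570 nm; duplicate determinations.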

[21] = test system: HASMC; assay: Induction of nitric oxide release in HASMC at 0.001 to 5 mM after 60 mins by DAF-FM DA assay; conditions: Homo sapiens
[22] = test system: HASMC; assay: Antiproliferative activity against HASMC at 5 mM after 96 hrs by MTT assay; assay type: functional; conditions: Homo sapiens; outline: as §5
[23] = Nitrosation of the compound in glacial acetic acid/tetrahydrofuran after 5 to 8 hrs by IR spectroscopy analysis in presence of glutathione; assay type: physicochemical
[24] = Nitrosation of the compound in glacial acetic acid/tetrahydrofuran after 5 to 8 hrs by IR spectroscopy analysis; assay type: physicochemical
[25] = test system: HASMC; assay: Induction of cell proliferation in HASMC at 0.1 to 5 uM after 96 hrs by MTT assay; assay type: cell-based; conditions: human

SMILES	half-life [1] [h]	Activity [4] [%]	Activity [5]	viability at 96 h, 10 µM [8] [%]	Activity [9]	viability at 96 h, 20 µM [10] [%]	viability at 96 h, 1 µM [11] [%]	viability at 96 h, 0.1 µM [12] [%]	viability at 96 h, 5 µM [13] [%]	Activity [15]	Activity [17]	also measured
CCCCCCCCCCN(N=O)c1cccc(N(CCCCCCCCCC)N=O)c1[N+](=O)[O-]	62	2.6	Active	–	–	–	–	–	–	–	–	Activity [2]: 1.9%; half-life [3]: 108 h; Activity [6]: 100%; Activity [7]: 100%
CCCCCCCCCCNc1ccc([N+](=O)[O-])c(NCCCCCCCCCC)c1	–	–	–	84	Non-toxic	84	87.4	89	88	–	–	–
CCCCCCCNc1ccc([N+](=O)[O-])c(NCCCCCCC)c1	–	–	–	86	Non-toxic	85.6	87	88.3	87.6	–	–	–
CCCCCCN(N=O)c1cccc(N(CCCCCC)N=O)c1[N+](=O)[O-]	140	1.85	Active	–	–	–	–	–	–	Active	Active	Activity [14]: 18%; inhibition [16]: Active; Activity [6]: 100%; Activity [18]: Active; inhibition [19]: Active
CCCCCCCCCNc1cccc(NCCCCCCCCC)c1[N+](=O)[O-]	–	–	–	73	Toxic	68	78	82	75	–	–	–
CCCCCCCNc1cccc(NCCCCCCC)c1[N+](=O)[O-]	–	–	–	81	Non-toxic	80	80	81.6	82	–	–	–
N[C@@H](CCCCB(O)O)C(=O)O	–	–	–	–	–	–	–	–	–	–	–	inhibition at 1000 µM [20]: 35%; Activity [21]: Active; inhibition at 5000 µM [22]: 48%
CCCCCCCCCN(N=O)c1ccc([N+](=O)[O-])c(N(CCCCCCCCC)N=O)c1	69	2.83	Active	–	–	–	–	–	–	Active	Active	Activity [2]: 1.29%; Activity [23]: 100%; half-life [3]: 109 h; Activity [24]: 100%
CCCCCCCCNc1cccc(NCCCCCCCC)c1[N+](=O)[O-]	–	–	–	83.2	Non-toxic	82.8	89.7	86.2	82.9	–	–	–
CCCCCCNc1cccc(NCCCCCC)c1[N+](=O)[O-]	–	–	–	81	Non-toxic	81	82	82.2	84	–	–	–
CCCCCCCCCCN(N=O)c1ccc([N+](=O)[O-])c(N(CCCCCCCCCC)N=O)c1	60	3	Active	–	–	–	–	–	–	Active	Active	Activity [24]: 100%
CCCCCCCCCN(N=O)c1cccc(N(CCCCCCCCC)N=O)c1[N+](=O)[O-]	80	2.32	Active	–	–	–	–	–	–	–	–	Activity [6]: 100%
CCCCCCCCN(N=O)c1ccc([N+](=O)[O-])c(N(CCCCCCCC)N=O)c1	83	2.63	Active	–	–	–	–	–	–	Active	Active	Activity [24]: 100%
CCCCCCN(N=O)c1ccc([N+](=O)[O-])c(N(CCCCCC)N=O)c1	105	2.34	Active	–	–	–	–	–	–	Active	Active	Activity [2]: 0.84%; Activity [14]: 23%; Activity [23]: 100%; half-life [3]: 126 h; inhibition [16]: Active; Activity [18]: Active; inhibition [19]: Active; Activity [24]: 100%
CCCCCCCCN(N=O)c1cccc(N(CCCCCCCC)N=O)c1[N+](=O)[O-]	93	2.13	Active	–	–	–	–	–	–	Active	Active	Activity [2]: 1.32%; half-life [3]: 123 h; Activity [6]: 100%; Activity [7]: 100%
CCCCCCCN(N=O)c1cccc(N(CCCCCCC)N=O)c1[N+](=O)[O-]	126	2.02	inactive	–	–	–	–	–	–	Active	Active	Activity [25]: Toxic; Activity [6]: 100%
CCCCCCCCCCNc1cccc(NCCCCCCCCCC)c1[N+](=O)[O-]	–	–	–	69	Toxic	65	75.5	76.8	70	–	–	–
CCCCCCCN(N=O)c1ccc([N+](=O)[O-])c(N(CCCCCCC)N=O)c1	87	2.48	Active	–	–	–	–	–	–	Active	Active	Activity [24]: 100%
CCCCCCCCNc1ccc([N+](=O)[O-])c(NCCCCCCCC)c1	–	–	–	84	Non-toxic	85.4	89.6	84.6	87.2	–	–	–
CCCCCCNc1ccc([N+](=O)[O-])c(NCCCCCC)c1	–	–	–	85.9	Non-toxic	87	86.1	85.1	84	–	–	–
CCCCCCCCCNc1ccc([N+](=O)[O-])c(NCCCCCCCCC)c1	–	–	–	84.5	Non-toxic	86	86.3	87	86	–	–	–
